Bioassay records (PubChem)
The list is not random: actives were taken first. Their share in the collection is about 0.81%.
SDO1 yeast rescue = sdo1-depleted yeast growth rescue | S. cerevisiae sdo1-depleted JHY4D growth rescue, OD600 30 h; stronger effect = higher value; pdr5 snq2 efflux-pump mutant strain | z-score at 10 µM | 140,000 compounds, 0.21% hits;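 active = z-score above 3 at both the 24 hr and the 30 hr optical density reads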;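 note: z-score against mean and SD of all compound wells on the same plate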
TNAP act hi DEA = activators of human TNAP at high phosphate acceptor concentration. P05186. purified TNAP, CDP-star luminescence, 1 M DEA, 30 min; stronger effect = higher value; 0 = EDTA background, 1 = DMSO-only activity. activation factor at 20 µM. 200,000 tested, under 10 active. AID 1136;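 active = activation factor at least 2 at 20 µM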
Target sequence (P05186 whole entry, looked up): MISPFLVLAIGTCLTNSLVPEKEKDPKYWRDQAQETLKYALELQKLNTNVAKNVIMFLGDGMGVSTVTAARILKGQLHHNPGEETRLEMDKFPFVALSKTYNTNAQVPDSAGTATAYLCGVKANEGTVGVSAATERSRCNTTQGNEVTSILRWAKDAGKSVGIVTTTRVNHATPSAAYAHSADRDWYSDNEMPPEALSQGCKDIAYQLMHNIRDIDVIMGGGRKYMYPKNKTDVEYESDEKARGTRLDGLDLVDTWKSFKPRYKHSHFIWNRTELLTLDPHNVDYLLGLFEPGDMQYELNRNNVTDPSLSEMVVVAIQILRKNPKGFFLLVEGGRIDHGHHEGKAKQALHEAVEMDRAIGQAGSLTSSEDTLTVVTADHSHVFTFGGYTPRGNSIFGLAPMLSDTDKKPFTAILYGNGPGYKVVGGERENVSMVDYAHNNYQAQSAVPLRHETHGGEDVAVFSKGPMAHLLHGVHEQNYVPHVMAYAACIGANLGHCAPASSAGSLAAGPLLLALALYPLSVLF
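Assay system: human TNAP; Input: enzyme diluted 1/800 final; Reagent: CDP-star luminogenic substrate at 100 µM final; Timing: 30 min, room temperature; Signal: luminescence; Evaluation: TNAP activation factor scaled between EDTA and DMSO control wells.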
TNAP inh no acc = TNAP (human) inhibition, acceptor-free conditions | P05186 | inhibition, % at 20 µM | AID 1012 | 200,000 compounds, 0.26% hits | purified TNAP, CDP-star luminescence, 30 min;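 active = tissue-nonspecific alkaline phosphatase inhibition above about 50% at 20 µM in the single-dose screen, limit read from the data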;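 note: 0% = DMSO negative control and 100% = EDTA positive control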
TNAP inh hiacc = TNAP (human) inhibition, high acceptor. P05186. purified TNAP, CDP-star luminescence, 1 M DEA. inhibition, % at 20 µM. 200,000 compounds, 0.03% hits. AID 1135;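 active = over 50% inhibition of tissue-nonspecific alkaline phosphatase at 20 µM in the single-dose screen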;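 note: plate controls were DMSO wells for no effect and EDTA-quenched wells as full inhibition for full effect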
TNF necrop inh = blocks TNF-alpha induced death of Jurkat FADD-/- cells | Jurkat FADD-/- TNF necroptosis rescue, ATP luminescence, 24 h; 0 = TNF only, 100 = no-TNF cells | activation (protection from cell death), % at 10 µM | AID 463075 | 220,000 compounds, 0.068% hits;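 active = activation, meaning protection from cell death, of at least 50% relative to plate controls; inactive = activation below 50%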;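 note: necroptosis triggered by 40 ng/mL TNF-alpha added together with compound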
zVAD death inh = blocks zVAD induced death of L929 cells. 220,000 compounds, 0.38% hits. L929 zVAD necroptosis rescue, ATP luminescence, 24 h; with zVAD 60 µM. viability rescue, % at 10 µM;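 active = activation, scaled between plate controls, above about 75%, limit read from the data; inactive = activation under that limit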;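 note: 0% = zVAD with DMSO and 100% = DMSO alone without zVAD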
sdo1 rescue conf = confirmation of growth rescue in SDO1-depleted yeast, bone marrow failure; S. cerevisiae JHY4D (SDO1-depleted) growth rescue, OD600, 30 h; stronger effect = higher value; efflux-deficient strain, SNQ2 and PDR5 mutated; 440 compounds, 44% hits; shares compounds with SDO1 yeast rescue; OD recovery (test concentration not listed); AID 949;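 active = yeast growth recovered at 30 hours, either rising with dose fitted slope above 0.001 or with average optical density gain above 0.07, some results past the limit were not filed as active; inactive = growth falling with dose or no effect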;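 note: gain in OD600 from 0 h to 30 h averaged across all seven doses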
zVAD death conf = confirmed blocker of zVAD induced death in L929 cells; shares compounds with zVAD death inh; L929 zVAD-induced necroptosis rescue, ATP luminescence, 24 h; activation (protection from necroptosis), % at 10 µM; 760 compounds, 16% hits; AID 463117;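 active = mean protection from necroptosis of at least 50% over duplicate tests; inactive = mean protection below 50%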;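 note: 0% = cells with zVAD alone and 100% = vehicle cells without zVAD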
* marks the source's active call; other numbers are inactive results.

For Cc1ccc2nc(SCC(=O)Nc3cccc(S(=O)(=O)N(C)C)c3)[nH]c2c1 the results were SDO1 yeast rescue 0.5, TNAP act hi DEA 1, TNAP inh no acc -21, TNAP inh hiacc 1, TNF necrop inh 4 and zVAD death inh 6.
For CCc1ccc(OCCOCC(O)CNC2CCCC2)cc1 (stereo unspecified) the results were TNAP act hi DEA 1.1, TNAP inh no acc -4, TNAP inh hiacc -6, TNF necrop inh 1 and zVAD death inh 0.
COC(=O)c1sccc1NC(=O)c1ccc(OC)c(OC)c1 was read as SDO1 yeast rescue 1.4, TNAP act hi DEA 1.1, TNAP inh no acc -12, TNAP inh hiacc -5, TNF necrop inh -2, zVAD death inh 0 and sdo1 rescue conf 0.047.
For CC1CC(C)CN(C(=O)CSc2nnc(-c3ccc(F)cc3)o2)C1 (stereo unspecified) the results were SDO1 yeast rescue 0.2, TNAP act hi DEA 1, TNAP inh no acc -19, TNAP inh hiacc -5, TNF necrop inh 1, zVAD death inh 89* and zVAD death conf 12.
`CCOc1cc(C#N)c(NC(=O)c2cccnc2)cc1OCC` gave SDO1 yeast rescue 1.4, TNAP act hi DEA 1, TNAP inh no acc -7, TNAP inh hiacc -1, TNF necrop inh -9, zVAD death inh 0 and sdo1 rescue conf 0.058.
For COc1cc(/C=N/NC(=O)CCC(=O)NCc2ccccc2)cc(OC)c1OC the results were SDO1 yeast rescue 4.5*, TNAP act hi DEA 1, TNAP inh no acc -8, TNAP inh hiacc -3, TNF necrop inh 4, zVAD death inh 1 and sdo1 rescue conf 0.095*.
For Cc1ccc(C)c(/C=N/Nc2ccccn2)c1 the results were TNAP act hi DEA 1.1, TNAP inh no acc -1, TNAP inh hiacc -5, TNF necrop inh 4 and zVAD death inh 54.
COCCCn1c(SCC(=O)N2CC(=O)Nc3ccccc32)nnc1-c1ccoc1C was read as SDO1 yeast rescue 11*, TNAP act hi DEA 1, TNAP inh no acc -12, TNAP inh hiacc -4, TNF necrop inh -2, zVAD death inh 0 and sdo1 rescue conf 0.084*.
Screening O=c1oc2ccccc2nc1/C=C(\O)c1ccccc1 returned TNF necrop inh 23 and zVAD death inh 68.
For CC(C(=O)NC1CCCCC1)N1CCN(C)CC1 (stereo unspecified) the results were TNF necrop inh 2 and zVAD death inh 0.
Screening O=C(Oc1ccc(-c2cnc3ccccc3n2)cc1)c1ccc(Br)o1 returned SDO1 yeast rescue 0.13, TNAP act hi DEA 1.1, TNAP inh no acc -3, TNAP inh hiacc -6, TNF necrop inh 0, zVAD death inh 85* and zVAD death conf 6.
O=C(NCCCN1CCN(CCCNC(=O)c2cccc([N+](=O)[O-])c2)CC1)c1cccc([N+](=O)[O-])c1 was read as SDO1 yeast rescue 11*, TNAP act hi DEA 1, TNAP inh no acc -17, TNAP inh hiacc -4, TNF necrop inh 3, zVAD death inh 0 and sdo1 rescue conf 0.055.
Screening CC(C)CNC(=O)NC1C(NC(=O)NCC(C)C)N(C)C(=O)N1C (stereo unspecified) returned SDO1 yeast rescue 4.4*, TNAP act hi DEA 1, TNAP inh no acc -10, TNAP inh hiacc -2, TNF necrop inh -1, zVAD death inh 0 and sdo1 rescue conf 0.073*.
CCCCCC1=NN2C(=O)CC(=O)N=C2S1 was read as TNF necrop inh 1 and zVAD death inh 0.
For Cc1ccccc1CC1(CO)CCCN(C(=O)CCCN2CCCCC2=O)C1 (stereo unspecified) the results were TNAP act hi DEA 1.1, TNAP inh no acc -11, TNAP inh hiacc -8, TNF necrop inh 1 and zVAD death inh 1.
For COc1ccc2c(c1)CCc1c(C(=O)NCCc3ccc(OC)c(OC)c3)noc1-2 the results were SDO1 yeast rescue 0.22, TNAP act hi DEA 1, TNAP inh no acc -7, TNAP inh hiacc 0, TNF necrop inh 0, zVAD death inh 5 and sdo1 rescue conf 0.037.
For Cc1c(CCOC(=O)CC23CC4CC(CC(C4)C2)C3)sc[n+]1Cc1ccccc1 the results were SDO1 yeast rescue 0.3, TNAP act hi DEA 0.6, TNAP inh no acc -2, TNAP inh hiacc 36, TNF necrop inh -6 and zVAD death inh 0.
`N#C/C(=C(/O)COC(=O)c1ccc(Cl)c(S(=O)(=O)N2CCOCC2)c1)c1nc2ccccc2[nH]1` gave SDO1 yeast rescue -0.01, TNAP act hi DEA 1, TNAP inh no acc 1, TNAP inh hiacc 0, TNF necrop inh 4 and zVAD death inh 16.
Screening O=C(Nc1nccs1)c1ccc(S(=O)(=O)N2CCCCC2)cc1 returned SDO1 yeast rescue 0.12, TNAP act hi DEA 1, TNAP inh no acc -10, TNAP inh hiacc -3, TNF necrop inh 52*, zVAD death inh 104* and zVAD death conf 77*.
CC(C)c1nnc(NC(=O)CCC(=O)N2CCN(c3ccccn3)CC2)s1 was read as SDO1 yeast rescue -0.14, TNAP act hi DEA 1, TNAP inh no acc 3, TNAP inh hiacc 2, TNF necrop inh -1 and zVAD death inh 36.
Cc1cc(NC(=O)CSc2nc3sc(C)c(C)c3c(=O)n2C2CCCC2)no1 was read as SDO1 yeast rescue 0.93, TNAP act hi DEA 1, TNAP inh no acc -9, TNAP inh hiacc -2, TNF necrop inh -1 and zVAD death inh 0.
S=c1[nH]nc(-c2ccncc2)n1/N=C/C(Cl)=C\c1ccccc1 was read as TNAP act hi DEA 1, TNAP inh no acc 39, TNAP inh hiacc -4, TNF necrop inh 2, zVAD death inh 85* and zVAD death conf 5.
For O=C(N=NC(=O)c1ccco1)c1ccc2c(O)n(N3C(=O)c4ccccc4C3=O)c(O)c2c1 the results were SDO1 yeast rescue 3.5*, TNAP act hi DEA 1, TNAP inh no acc -24, TNAP inh hiacc -2, TNF necrop inh 1 and sdo1 rescue conf 0.075*.
For CSc1ccccc1C(=O)C1CCCN(C(=O)CCc2cccnc2)C1 (stereo unspecified) the results were TNAP act hi DEA 1, TNAP inh no acc -4, TNAP inh hiacc -3, TNF necrop inh -1 and zVAD death inh 2.
